Reference: ChEMBL document CHEMBL2424526, “Thrombin inhibitory activity of some polyphenolic compounds” (Med Chem Res, 2013)
Activity calls are given as the source filed them. The rule behind the calls is not given here.

Legend:
[1] = target: T1, Prothrombin (Homo sapiens, UniProt P00734); assay: Inhibition of human thrombin amidolytic activity using D-Phe-Pip-Arg-pNA as substrate at 0.1 to 1000 uM preincubated for 10 mins followed by substrate addition measured every 12 secs for 10 mins by spectrophotometric analysis
Summary of the method: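 Human plasma thrombin (17.6 nM in 50 mM TBS pH 7.4) preincubated 10 min at 37 °C with compound (from 10 mM stocks in 50% DMSO; final DMSO 5%, final thrombin 15.8 nM), then added to 3 mM D-Phe-Pip-Arg-pNA stock.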

[2] = target: T1, Prothrombin; assay: Inhibition of human thrombin assessed as inhibition of fibrinogen polymerization preincubated for 10 mins followed by fibrionogen addition measured for 20 mins
Summary of the method: (§1)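 Thrombin preincubated with compound 10 min at 37 °C, then added (final 10.4 nM) to human fibrinogen (3 mg/ml) in 50 mM TBS with 5 mM CaCl2, pH 7.4. Turbidity at 595 nm read every 12 s for 20 min at 37 °C. Vmax expressed as % of solvent control; 12 independent experiments in duplicate.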

[3] = target: T1, Prothrombin; conditions: 125 to 1000 uM
[4] = target: T1, Prothrombin; assay: Competitive inhibition of human thrombin using D-Phe-Pip-Arg-pNA as substrate preincubated for 10 mins followed by substrate addition measured every 12 secs for 10 mins by Lineweaver-Burk plot analysis
[5] = target: T1, Prothrombin; assay: Inhibition of human thrombin assessed as equilibrium association constant at 50 to 1000 uM by BIAcore analysis
[6] = target: T1, Prothrombin; conditions: 125 to 1000 uM; remark: listed apart in the source
[7] = target: T1, Prothrombin; assay: Inhibition of human thrombin amidolytic activity using D-Phe-Pip-Arg-pNA as substrate preincubated for 10 mins followed by substrate addition measured every 12 secs for 10 mins by spectrophotometric analysis
[8] = target: T1, Prothrombin; conditions: 150 to 1000 uM
[9] = target: T1, Prothrombin; conditions: 150 to 1000 uM; remark: listed apart in the source
[10] = target: T1, Prothrombin; assay: Inhibition of human thrombin assessed as inhibition of fibrinogen gamma-gamma chain formation at 15 uM after 5 mins by SDS-PAGE analysis
Summary of the method: (§2)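 Fibrinogen isolated from human plasma, containing factor XIII (3 mg/ml in 50 mM TBS, 5 mM CaCl2), mixed with thrombin (final 10.4 nM) that was preincubated with compound. Incubated at 37 °C and stopped at 5, 15 or 30 min with urea/SDS/β-mercaptoethanol buffer. Run on 7.5 % SDS-PAGE with Coomassie stain. Aα, γ, γ–γ dimer and α-polymer bands scored.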

[11] = target: T1, Prothrombin; assay: Inhibition of human thrombin assessed as decrease in platelet aggregation preincubated for 10 mins measured for 10 mins by dual channel chrono-log aggregometric analysis
Summary of the method: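 Gel-filtered (BSA–Sepharose 2B) human platelets at 1.5 × 10^5/μl in modified Tyrode's buffer pH 7.4, prewarmed 5 min at 37 °C with stirring. Thrombin (final 2.4 nM) preincubated 10 min at 37 °C with compound, then added. Turbidimetric aggregation recorded 10 min (0.77 % DMSO final). Result given as % of control; eight independent experiments in duplicate.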

[12] = target: T1, Prothrombin; assay: Inhibition of human thrombin assessed as inhibition of fibrinogen gamma-gamma chain formation at IC50 after 15 mins by SDS-PAGE analysis; summary of the method: as §2
[13] = target: T1, Prothrombin; assay: Inhibition of human thrombin assessed as inhibition of fibrinogen alpha polymer formation at IC50 after 15 mins by SDS-PAGE analysis; summary of the method: as §2
[14] = target: T1, Prothrombin; assay: Inhibition of thrombin (unknown origin) assessed as hydrolysis of N-benzoyl-phenylalanylvalyl-arginine-paranitroanilide
[15] = target: Trypsin (Homo sapiens, UniProt P07477+P07478+P35030); assay: Inhibition of trypsin amidolytic activity (unknown origin); type: protein assay
[16] = target: T1, Prothrombin; assay: Inhibition of human thrombin assessed as response unit at 1000 uM by BIAcore analysis
Summary of the method: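 Thrombin amine-coupled on a CM5 chip (NHS/EDC, acetate pH 6.0), 25 °C, PBS pH 7.4 running buffer. Polyphenol (100 μl) injected for 600 s at 10 μl/min, followed by 200 s PBS dissociation. Bound level read in RU. Channel regenerated with 0.1 M NaOH and 0.1 M HCl.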

[17] = target: T1, Prothrombin; assay: Inhibition of human thrombin assessed as inhibition of band decaying corresponding to fibrinogen gamma chains at 15 uM after 5 mins by SDS-PAGE analysis; summary of the method: as §2
[18] = target: T1, Prothrombin; assay: Inhibition of human thrombin assessed as inhibition of fibrinogen alpha-polymer formation at IC50 after 5 mins by SDS-PAGE analysis; summary of the method: as §2
[19] = target: T1, Prothrombin; assay: Inhibition of human thrombin assessed as inhibition of fibrinogen gamma-gamma chain formation at IC50 after 5 mins by SDS-PAGE analysis; summary of the method: as §2
[20] = target: Urokinase-type plasminogen activator (Homo sapiens, UniProt P00749); assay: Inhibition of urokinase amidolytic activity (unknown origin)
[21] = target: T1, Prothrombin; assay: Inhibition of human thrombin assessed as inhibition of band decaying corresponding to fibrinogen Aalpha chains at 15 uM after 5 mins by SDS-PAGE analysis; summary of the method: as §2
[22] = target: T1, Prothrombin; assay: Inhibition of human thrombin assessed as inhibition of fibrinogen alpha-polymer formation at 15 uM after 5 mins by SDS-PAGE analysis; summary of the method: as §2
[23] = target: T1, Prothrombin; assay: Inhibition of human thrombin assessed as inhibition of band decaying corresponding to fibrinogen Aalpha chains at IC50 after 30 mins by SDS-PAGE analysis; summary of the method: as §2
[24] = target: T1, Prothrombin; assay: Inhibition of human thrombin assessed as inhibition of fibrinogen polymerization at 50 uM preincubated for 10 mins followed by fibrionogen addition measured for 20 mins; summary of the method: as §1
[25] = target: T1, Prothrombin; assay: Inhibition of human thrombin assessed as inhibition of band decaying corresponding to fibrinogen gamma chains at IC50 after 30 mins by SDS-PAGE analysis; summary of the method: as §2
[26] = target: T1, Prothrombin; conditions: 50 to 1000 uM
[27] = target: T1, Prothrombin; conditions: 75 to 750 uM
[28] = target: T1, Prothrombin; assay: Inhibition of human thrombin assessed as inhibition of fibrinogen alpha-polymer formation at 250 uM after 15 mins by SDS-PAGE analysis
Summary of the method: (§3)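 Thrombin preincubated 10 min at 37 °C with compound, then mixed with human fibrinogen (3 mg/ml, containing factor XIII) in 50 mM TBS with 5 mM CaCl2; final thrombin 10.4 nM, 37 °C. Stopped at 5, 15, 30 min with urea/SDS/β-mercaptoethanol buffer. Run on 7.5% SDS-PAGE, Coomassie stained, scored for γ–γ dimer and α-polymer bands.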

[29] = target: T1, Prothrombin; assay: Inhibition of human thrombin assessed as inhibition of fibrinogen gamma-gamma chain formation at 250 uM after 5 mins by SDS-PAGE analysis; summary of the method: as §3
[30] = target: T1, Prothrombin; assay: Inhibition of human thrombin assessed as inhibition of fibrinogen polymerization at 1000 uM preincubated for 10 mins followed by fibrionogen addition measured for 20 mins
Summary of the method: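 Thrombin preincubated 10 min at 37 °C with compound, then added to human fibrinogen (3 mg/ml) in 50 mM TBS, 5 mM CaCl2, pH 7.4; final thrombin 10.4 nM. Turbidity at 595 nm read every 12 s for 20 min at 37 °C. Vmax expressed as % of solvent control; mean ± SD of 12 independent experiments in duplicate.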

[31] = target: T1, Prothrombin; assay: Inhibition of human thrombin assessed as inhibition of fibrinogen alpha-polymer formation at 250 uM after 5 mins by SDS-PAGE analysis; summary of the method: as §3
[32] = target: T1, Prothrombin; assay: Inhibition of human thrombin assessed as inhibition of fibrinogen gamma-gamma chain formation at 250 uM after 15 mins by SDS-PAGE analysis; summary of the method: as §3
[33] = target: T1, Prothrombin; assay: Inhibition of human thrombin assessed as decrease in platelet aggregation at 25 to 250 uM preincubated for 10 mins measured for 10 mins by dual channel chrono-log aggregometric analysis
Summary of the method: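 Human plasma thrombin (17.6 nM in 50 mM TBS, pH 7.4) preincubated 10 min at 37 °C with compound from 50% DMSO stock (9:1 v/v). Added to gel-filtered human platelets in modified Tyrode's buffer (1.5 × 10^5/μl), pre-warmed 5 min at 37 °C with stirring; final thrombin 2.4 nM, DMSO 0.77%. Turbidimetric aggregation followed for 10 min. Given as % of solvent control; eight independent experiments in duplicate.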

[34] = target: T1, Prothrombin; conditions: 5 uM

Oc1cc(O)c2c(c1)O[C@H](c1ccc(O)c(O)c1)[C@H](O)[C@H]2c1c(O)cc(O)c2c1O[C@H](c1ccc(O)c(O)c1)[C@H](O)C2
inhibition [1]: inactive

O=C(/C=C/c1ccc(O)c(O)c1)O[C@@H]1C[C@](O)(C(=O)O)C[C@@H](O)[C@H]1O
inhibition [1]: inactive

O=C1C[C@@H](c2ccc(O)cc2)Oc2cc(O)cc(O)c21
inhibition [1]: inactive

Oc1cc(O)c2c(c1)O[C@H](c1ccc(O)c(O)c1)[C@@H](O)C2
inhibition [2]: inactive | inhibition [3]: inactive | inhibition [4]: Active | Ka [5]: 2.03 ×10⁴ /M | inhibition [6]: inactive | inhibition [7]: Dose-dependent effect

Oc1cc(O)c2c(c1)O[C@H](c1ccc(O)c(O)c1)[C@H](O)C2
inhibition [2]: inactive | inhibition [4]: Active | inhibition [8]: inactive | Ka [5]: 1.92 ×10² /M | inhibition [9]: inactive | inhibition [7]: Dose-dependent effect

O=C(O)/C=C/c1ccc(O)cc1
inhibition [1]: inactive

O=C(O)c1cc(O)c(O)c(O)c1
inhibition [1]: inactive

C[C@@H]1O[C@@H](OC[C@H]2O[C@@H](Oc3c(-c4ccc(O)c(O)c4)oc4cc(O)cc(O)c4c3=O)[C@H](O)[C@@H](O)[C@@H]2O)[C@H](O)[C@H](O)[C@H]1O
inhibition [1]: inactive

O=c1c(-c2ccc(O)cc2)coc2cc(O)cc(O)c12
inhibition [1]: inactive

O=C(O)Cc1ccc(O)cc1
inhibition [1]: inactive

C[C@@H]1O[C@@H](O[C@H]2[C@H](Oc3cc(O)c4c(c3)O[C@H](c3ccc(O)cc3)CC4=O)O[C@H](CO)[C@@H](O)[C@@H]2O)[C@H](O)[C@H](O)[C@H]1O
inhibition [1]: inactive

O=c1c(O)c(-c2ccc(O)c(O)c2)oc2cc(O)cc(O)c12 [QUERCETIN]
inhibition [10]: Active | inhibition [11]: Dose-dependent effect | inhibition [2]: Dose-dependent effect | inhibition [4]: Active | inhibition [12]: inactive | inhibition [13]: inactive | Ka [5]: 2.59 ×10⁷ /M | IC50 [14]: 30 µM | IC50 [15]: 15.4 µM | RU [16]: 1880 | inhibition [17]: Active | inhibition [18]: Active | inhibition [19]: Active | IC50 [20]: 12.1 µM | inhibition [21]: Active | inhibition [7]: Dose-dependent effect | inhibition [22]: Active | inhibition [23]: inactive | inhibition [24]: Active | inhibition [25]: inactive

OC[C@H]1O[C@@H](Oc2cc3c(O[C@@H]4O[C@H](CO)[C@@H](O)[C@H](O)[C@H]4O)cc(O)cc3[o+]c2-c2ccc(O)c(O)c2)[C@H](O)[C@@H](O)[C@@H]1O
inhibition [2]: inactive | inhibition [26]: inactive | Ka [5]: 1.15 ×10² /M | inhibition [7]: Dose-dependent effect | inhibition [27]: inactive

COc1ccc([C@@H]2CC(=O)c3c(O)cc(O[C@@H]4O[C@H](CO[C@@H]5O[C@@H](C)[C@H](O)[C@@H](O)[C@H]5O)[C@@H](O)[C@H](O)[C@H]4O)cc3O2)cc1O
inhibition [1]: inactive

COc1ccc([C@@H]2CC(=O)c3c(O)cc(O)cc3O2)cc1O
inhibition [1]: inactive

COc1cc(C2Oc3cc([C@H]4Oc5cc(O)cc(O)c5C(=O)[C@@H]4O)ccc3OC2CO)ccc1O (some centres undefined) [SILIBININ]
inhibition [2]: Dose-dependent effect | inhibition [4]: Active | Ka [5]: 5.39 ×10⁴ /M | IC50 [14]: 20.9 µM | IC50 [15]: 3.7 µM | RU [16]: 1420 | inhibition [28]: inactive | inhibition [29]: Active | IC50 [20]: 21 µM | inhibition [7]: Dose-dependent effect | inhibition [30]: Active | inhibition [31]: Active | inhibition [32]: inactive | inhibition [33]: Active

Oc1cc(O)c2cc(O)c(-c3ccc(O)c(O)c3)[o+]c2c1
inhibition [11]: Dose-dependent effect | inhibition [2]: Dose-dependent effect | inhibition [4]: Active | inhibition [12]: inactive | inhibition [13]: inactive | RU [16]: 2250 | inhibition [18]: Active | inhibition [19]: Active | inhibition [34]: Active | inhibition [7]: Dose-dependent effect | inhibition [23]: inactive | inhibition [25]: inactive
